The nature of series [1]: folding enthalpy; higher = less favourable; fluorescence melt of hairpins on a sequencing array, two-state fit. Particulars: sodium 0.088 M. Summed up: (§1)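 Hairpins were imaged by Cy3 fluorescence on a sequenced MiSeq flow cell with annealed Cy3 and quencher oligos, in 50 mM Na-HEPES pH 8.0, 25 mM NaCl, in 2.5 °C steps up to 60 °C. Bootstrapped two-state fits of normalised signals gave melting temperature and folding enthalpy. Four replicates were combined by inverse variance, and fitted temperatures were raised by 9.35 °C to match UV melts.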

Series [2] is described as follows: melting temperature; fluorescence melt of hairpins on a sequencing array, two-state fit, raised by 9.35 °C to match UV melts. Conditions: sodium 0.088 M. Summed up: as §1

Take ACAGAGAAATCTGT (((((....))))): in series [1], the folding enthalpy is -13.6 kcal/mol. The Tm in series [2] was determined as 32.7 °C.

As to GCGGGGGGAAACCCTCGC (((.(((....))).))), the folding enthalpy in series [1] is -38 kcal/mol. The Tm in series [2] was determined as 61.6 °C.

In the case of GCTCTAGGAAACTGGAGC ((((.((....)).)))), the folding enthalpy in series [1] was -35.8 kcal/mol. In series [2], the Tm was determined as 49.6 °C.

GATGCTGGAAACAGCACC (.(((((....))))).): the folding enthalpy in series [1] was -14.4 kcal/mol. Moreover, in series [2], the Tm was found to be 39.4 °C.

On to GATCCTTCGCAGGATC ((((((....)))))), for which the folding enthalpy in series [1] is -37.3 kcal/mol. Further, the Tm in series [2] was determined as 51.2 °C.

On to CGATCGGAAACGAAGTCG ((((((....)))..))), for which, in series [1], the folding enthalpy was -11.7 kcal/mol. Further, the Tm in series [2] was found to be 25.6 °C.

As to GGCATGGGAAACCGTGCC ((((.((....)).)))), the folding enthalpy in series [1] is -33.2 kcal/mol. The Tm in series [2] amounted to 62.7 °C.

Consider GGTGGAGGAAACCCCACC (((((.(....).))))), for which the folding enthalpy in series [1] is -43.6 kcal/mol. Besides, the Tm in series [2] was 51.1 °C.

As for GCCGATCGAAAGATGGGC (((.(((....))).))), the folding enthalpy in series [1] is -40.4 kcal/mol. Also, the Tm in series [2] turned out to be 55.9 °C.

Turning to GGGGCCGAAAGGCTCCCC ((((((....)))..))), the folding enthalpy in series [1] is -11.7 kcal/mol. Also, in series [2], the Tm worked out at 65 °C.

For the sequence GAGGAAGGAAACTCCCTC ((((.((....)).)))), the folding enthalpy in series [1] is -25 kcal/mol. Further, the Tm in series [2] came out at 32.1 °C.

Turning to GATCGTCAAAACGATC ((((((....)))))), in series [1], the folding enthalpy is -40 kcal/mol. For the same sequence, in series [2], the Tm worked out at 55.1 °C.

GCCTTACGAAAGTAGGC (((.(((....)))))): in series [1], the folding enthalpy is -29.1 kcal/mol. In addition, in series [2], the Tm amounted to 54.2 °C.

Turning to GACCACGAAAGTGCAGTC ((((((....)))..))), the folding enthalpy in series [1] is -17.5 kcal/mol. Moreover, the Tm in series [2] was determined as 36.6 °C.

GATCGTGGTGACGATC ((((((....)))))): the folding enthalpy in series [1] was -39.1 kcal/mol. For the same sequence, in series [2], the Tm amounted to 57.6 °C.

For the sequence GTGAGTGAAAACTCAC ((((((....)))))), the folding enthalpy in series [1] was -37.7 kcal/mol. Also, in series [2], the Tm turned out to be 59.1 °C.

With GCCTCGCGAAAGCGTTGC ((..(((....)))..)), the folding enthalpy in series [1] is -15.7 kcal/mol. Moreover, the Tm in series [2] is 39.9 °C.

On to GTTACAGGAAACCGTAAC (((((.(....).))))), for which the folding enthalpy in series [1] is -35.6 kcal/mol. In series [2], the Tm amounted to 39.4 °C.

GAGAGGCGAAAGCCCCTC (((.(((....))).))): the folding enthalpy in series [1] was -17.3 kcal/mol. In addition, the Tm in series [2] stood at 51.7 °C.

As to GGGTATCGAAAGATGCCC (((.(((....))).))), in series [1], the folding enthalpy is -58.7 kcal/mol. For the same sequence, the Tm in series [2] was 58.2 °C.

On to CGTGACGGAAACGTACG (((.(((....)))))), for which, in series [1], the folding enthalpy was -25.3 kcal/mol. Further, in series [2], the Tm was found to be 42.5 °C.

As to GCTCAGCGAAAGCTACGC ((..(((....)))..)), the folding enthalpy in series [1] is -11.4 kcal/mol. For the same sequence, the Tm in series [2] turned out to be 35 °C.

As to GATCTGCAATCAGATC ((((((....)))))), in series [1], the folding enthalpy is -36.7 kcal/mol. Further, in series [2], the Tm stood at 47.2 °C.

On to GCTAAGCGAAAGCGCAGC (((..((....))..))), for which, in series [1], the folding enthalpy was -30.2 kcal/mol. Also, the Tm in series [2] is 66.5 °C.

GGCGCCGGAAACGACGCC ((((.((....)).)))): the folding enthalpy in series [1] is -33.6 kcal/mol. The Tm in series [2] was determined as 66.4 °C.

As for GCTCCGCGAAAGCTAAGC (((..((....))..))), in series [1], the folding enthalpy was -9.02 kcal/mol. In addition, in series [2], the Tm was 30.7 °C.

Regarding GGTATGGGAAACTGTACC ((((..(....)..)))), the folding enthalpy in series [1] is -21.9 kcal/mol. The Tm in series [2] was found to be 36.1 °C.

In the case of GATAACGAAAGTTATATC ((((((....)))..))), the folding enthalpy in series [1] was -16 kcal/mol. The Tm in series [2] came to 38.9 °C.

As for GATCTCAACTGAGATC ((((((....)))))), in series [1], the folding enthalpy was -44.1 kcal/mol. For the same sequence, the Tm in series [2] amounted to 52.1 °C.

For the sequence GGACATGGAAACGTGTTC (.(((.(....).))).), the folding enthalpy in series [1] was -23.8 kcal/mol. The Tm in series [2] worked out at 35 °C.

Turning to GATCAGCCGCTGATC ((((((...)))))), in series [1], the folding enthalpy is -41 kcal/mol. For the same sequence, the Tm in series [2] came to 48.7 °C.

Turning to GTTCATGGAAACACGAAC ((((.((....)).)))), the folding enthalpy in series [1] was -28.4 kcal/mol. In series [2], the Tm is 34.4 °C.

For the sequence GTTCGCGGAAACACGAAC (((((.(....).))))), the folding enthalpy in series [1] was -39.7 kcal/mol. For the same sequence, in series [2], the Tm was determined as 48.9 °C.

Turning to GATCTAATTTTAGATC ((((((....)))))), the folding enthalpy in series [1] is -34.2 kcal/mol. Further, the Tm in series [2] was found to be 44 °C.

Take GCTACGCGAAAGCGTCGC ((.((((....)))).)): in series [1], the folding enthalpy was -19.3 kcal/mol. Also, in series [2], the Tm was found to be 57.7 °C.

GGCACCGAAAGGTTGCC ((((((....))).))): the folding enthalpy in series [1] was -30.9 kcal/mol. In series [2], the Tm turned out to be 63 °C.

Take GCCACGTCGAAAGACGGC (((..(((....)))))): the folding enthalpy in series [1] was -10.8 kcal/mol. Also, the Tm in series [2] is 49.5 °C.

Values taken from the array DNA melting data of Ke et al. (doi:10.1101/2024.01.08.574731).
